# The source made the active and inactive calls. The rule behind the calls is not given here.
# Experiments:
# [1] = target: T1, Synaptic vesicular amine transporter (Homo sapiens, UniProt Q05940); experiment: Displacement of [3H]reserpine from human VMAT2 expressed in HEK293 cell membranes incubated for 60 mins by scintillation counting method
# [2] = target: T1, Synaptic vesicular amine transporter; experiment: Displacement of [3H]DHTB from human VMAT2 expressed in HEK293 cell membranes incubated for 90 mins by microbeta scintillation counting method
# Summary of the method: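 Tris buffer without ATP, 90 min at room temperature. Nonspecific binding defined with 2 μM DHTB. Filtermat filtration and microBeta counting. Test compounds 1 nM–10 μM.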
# [3] = target: T1, Synaptic vesicular amine transporter; experiment: Displacement of [3H](+)-syn-Ethyl 1-(2-(2,4-Dioxo-1,2-dihydroquinazolin-3(4H)-yl)ethyl)-4-(4-fluorophenyl)piperidine-3-carboxylate from human VMAT2 expressed in HEK293 cell membranes incubated for 60 mins by scintillation counting method
# Summary of the method: (§1)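 Membranes from confluent HEK-293 cells stably expressing human VMAT2, prepared by osmotic shock and restored with Tris/K tartrate/MgSO4. About 50−75 μg protein per assay with [3H](+)-5b at 50−100 nM final. Incubated 60 min at 4 °C in the dark. Filtration, then beta counting.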
# [4] = target: T1, Synaptic vesicular amine transporter; experiment: Inhibition of human VMAT2 expressed in HEK293 cell membranes assessed as reduction in [3H[-5HT uptake pre-incubated for 10 mins before [3H[-5HT addition and measured after 6 mins; type: cell-based
# Summary of the method: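 Vesicular membranes from HEK-hVMAT2 cells: differential centrifugation, osmotic shock, then resuspension in uptake buffer (tartrate/Tris/KCl/MgSO4, ascorbate, tropolone, pargyline, pH 7.4, 2 mM MgATP). Drug preincubation 10 min at 30 °C. Stopped by filtration. Duplicate wells, IC50.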
# [5] = target: Synaptic vesicular amine transporter (Mus musculus, UniProt Q8BRU6); experiment: Inhibition of VMAT2 in C57Bl/6J mouse striatal membranes assessed as reduction in [3H[-5HT uptake pre-incubated for 10 mins before [3H[-5HT addition and measured after 8 mins; type: cell membranes, Striatum, Membrane
# Chain of Synaptic vesicular amine transporter (Mus musculus, UniProt Q8BRU6) (Q8BRU6 whole entry): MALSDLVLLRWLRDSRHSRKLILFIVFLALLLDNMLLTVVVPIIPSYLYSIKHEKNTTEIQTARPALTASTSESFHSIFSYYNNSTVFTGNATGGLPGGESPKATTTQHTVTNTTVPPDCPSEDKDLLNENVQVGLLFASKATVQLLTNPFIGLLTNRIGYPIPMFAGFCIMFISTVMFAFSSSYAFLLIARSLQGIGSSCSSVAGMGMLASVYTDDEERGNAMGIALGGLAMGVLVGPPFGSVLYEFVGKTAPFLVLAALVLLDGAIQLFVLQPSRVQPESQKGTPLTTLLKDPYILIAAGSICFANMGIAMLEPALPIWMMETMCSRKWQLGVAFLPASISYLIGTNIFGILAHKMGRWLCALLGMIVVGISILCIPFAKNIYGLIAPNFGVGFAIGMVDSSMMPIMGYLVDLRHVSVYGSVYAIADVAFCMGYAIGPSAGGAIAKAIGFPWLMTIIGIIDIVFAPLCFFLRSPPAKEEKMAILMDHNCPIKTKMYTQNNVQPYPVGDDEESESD
# [6] = target: 5-hydroxytryptamine receptor 2A (Homo sapiens, UniProt P28223); experiment: biochemical; type: cell-based, HEK293
# Chain of 5-hydroxytryptamine receptor 2A (P28223 whole entry): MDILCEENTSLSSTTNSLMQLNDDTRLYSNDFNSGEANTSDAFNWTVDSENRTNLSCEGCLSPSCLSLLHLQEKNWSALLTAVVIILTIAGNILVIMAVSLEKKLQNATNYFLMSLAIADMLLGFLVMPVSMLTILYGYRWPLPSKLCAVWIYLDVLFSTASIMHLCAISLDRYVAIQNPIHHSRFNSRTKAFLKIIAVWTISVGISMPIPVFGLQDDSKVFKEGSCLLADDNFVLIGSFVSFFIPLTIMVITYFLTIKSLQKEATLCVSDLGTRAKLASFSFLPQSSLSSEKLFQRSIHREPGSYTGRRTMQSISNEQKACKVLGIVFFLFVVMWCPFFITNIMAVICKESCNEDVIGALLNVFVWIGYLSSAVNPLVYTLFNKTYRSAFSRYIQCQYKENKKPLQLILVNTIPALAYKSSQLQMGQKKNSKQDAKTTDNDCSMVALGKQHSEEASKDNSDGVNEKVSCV
# [7] = tested on: HEK293; experiment: Cytotoxicity in HEK293 cells expressing human VMAT2 assessed as reduction in cell viability at 10 uM incubated for 24 hrs by MTT assay; type: cell-based; conditions: hek293, 24 h
# Summary of the method: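 HEK-VMAT2 cells plated at 5 × 10^4 per well. Drugs added on day 2 to triplicate wells, all with 0.1% DMSO, for 24 h. MTT reagent then 2 h at 37 °C, solvent added, read at 590 nm. Values normalized to control cells. One-way ANOVA with post hoc test.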
# [8] = target: T1, Synaptic vesicular amine transporter; experiment: Binding affinity to human VMAT2 expressed in HEK293 cell membranes by scintillation counting method based saturation binding assay
# Summary of the method: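 Saturation binding on HEK-VMAT2 membranes, with duplicate points mixing labeled and unlabeled ligand. [3H](+)-5b: 5–600 nM, 60 min at 4 °C in the dark, buffer with 2 mM MgATP. 3−4 independent experiments.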
# [9] = target: T1, Synaptic vesicular amine transporter; experiment: Binding affinity to human VMAT2 expressed in HEK293 cell membranes in presence of 2 mM Mg-ATP by scintillation counting method; conditions: tested as the 3H-labelled form; summary of the method: as §1
# [10] = target: T1, Synaptic vesicular amine transporter; experiment: Binding affinity to human VMAT2 expressed in HEK293 cell membranes assessed as observed associate rate constant at 24 to 28 nM in presence of 2 mM Mg-ATP by scintillation counting method; conditions: tested as the 3H-labelled form
# Summary of the method: (§2)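 Kinetics for the [3H](+)-5b site on HEK-293 membranes expressing human VMAT2, run with 2 mM Mg-ATP. Excess unlabeled ligand of the same kind was used. Association at a single radioligand concentration was fitted as one-phase exponential association to give kobs.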
# [11] = target: T1, Synaptic vesicular amine transporter; experiment: Binding affinity to human VMAT2 expressed in HEK293 cell membranes assessed as half life at 24 to 28 nM in presence of 2 mM Mg-ATP by scintillation counting method; conditions: tested as the 3H-labelled form; summary of the method: as §2
# [12] = target: Sodium-dependent dopamine transporter (Homo sapiens, UniProt Q01959); experiment: Displacement of [125I]RTI-55 from human DAT expressed in HEK293 cell membranes
# Chain of Sodium-dependent dopamine transporter (Q01959 whole entry): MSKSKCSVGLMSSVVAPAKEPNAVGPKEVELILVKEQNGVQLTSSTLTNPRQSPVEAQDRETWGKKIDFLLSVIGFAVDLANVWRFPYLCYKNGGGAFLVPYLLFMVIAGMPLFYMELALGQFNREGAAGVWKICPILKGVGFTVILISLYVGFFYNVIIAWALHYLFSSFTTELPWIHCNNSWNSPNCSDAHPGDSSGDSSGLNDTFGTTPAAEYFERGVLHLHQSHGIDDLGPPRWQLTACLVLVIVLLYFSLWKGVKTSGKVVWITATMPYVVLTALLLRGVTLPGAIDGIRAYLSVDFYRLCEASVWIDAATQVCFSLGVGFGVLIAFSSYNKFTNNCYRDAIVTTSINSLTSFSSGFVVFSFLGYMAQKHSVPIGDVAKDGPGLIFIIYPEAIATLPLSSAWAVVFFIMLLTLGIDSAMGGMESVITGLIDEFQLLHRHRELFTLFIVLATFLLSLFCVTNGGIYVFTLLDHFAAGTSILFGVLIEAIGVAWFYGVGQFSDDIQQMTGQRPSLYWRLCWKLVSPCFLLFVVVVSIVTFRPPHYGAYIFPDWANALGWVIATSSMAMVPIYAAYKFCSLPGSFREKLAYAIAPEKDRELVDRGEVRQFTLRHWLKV
# Summary of the method: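 Total particulate membranes from HEK-293 cells stably expressing hDAT, with [125I]RTI-55 at 40−60 pM. Nonspecific binding defined with 5 μM mazindol.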
# [13] = target: T2, 5-hydroxytryptamine receptor 1A (Homo sapiens) (UniProt P08908); experiment: Binding affinity to 5HT1A receptor (unknown origin)
# T2 sequence (whole entry): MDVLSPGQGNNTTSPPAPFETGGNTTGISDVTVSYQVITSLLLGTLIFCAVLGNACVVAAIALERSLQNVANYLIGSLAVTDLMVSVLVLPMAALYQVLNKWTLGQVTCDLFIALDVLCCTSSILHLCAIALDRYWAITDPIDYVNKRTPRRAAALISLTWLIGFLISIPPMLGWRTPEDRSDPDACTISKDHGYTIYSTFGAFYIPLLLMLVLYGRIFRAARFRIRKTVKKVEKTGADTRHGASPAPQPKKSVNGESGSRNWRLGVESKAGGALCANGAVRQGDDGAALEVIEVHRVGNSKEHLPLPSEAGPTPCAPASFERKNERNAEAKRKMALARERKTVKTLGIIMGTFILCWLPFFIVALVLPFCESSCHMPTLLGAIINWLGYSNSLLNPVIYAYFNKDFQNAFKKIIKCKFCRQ
# [14] = target: Sodium-dependent serotonin transporter (Homo sapiens, UniProt P31645); experiment: Displacement of [125I]RTI-55 from human SERT expressed in HEK293 cell membranes
# Chain of Sodium-dependent serotonin transporter (P31645 whole entry): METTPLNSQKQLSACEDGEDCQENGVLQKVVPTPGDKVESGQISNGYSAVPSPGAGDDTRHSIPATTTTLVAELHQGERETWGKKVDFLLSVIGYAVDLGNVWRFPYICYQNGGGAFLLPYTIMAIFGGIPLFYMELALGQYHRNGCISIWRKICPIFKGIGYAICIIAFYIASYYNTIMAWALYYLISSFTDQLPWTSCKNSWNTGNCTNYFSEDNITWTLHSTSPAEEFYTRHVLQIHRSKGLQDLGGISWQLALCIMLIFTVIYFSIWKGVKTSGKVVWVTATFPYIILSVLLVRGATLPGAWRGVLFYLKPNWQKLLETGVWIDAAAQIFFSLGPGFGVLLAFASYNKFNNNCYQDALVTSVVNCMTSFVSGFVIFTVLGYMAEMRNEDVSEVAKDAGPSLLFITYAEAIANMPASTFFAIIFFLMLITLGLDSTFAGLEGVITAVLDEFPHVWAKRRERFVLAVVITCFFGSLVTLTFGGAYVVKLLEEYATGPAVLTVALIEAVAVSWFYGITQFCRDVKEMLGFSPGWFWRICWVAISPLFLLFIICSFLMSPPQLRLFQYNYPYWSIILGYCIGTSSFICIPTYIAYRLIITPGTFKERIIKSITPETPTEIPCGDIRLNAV
# [15] = target: Sodium-dependent noradrenaline transporter (Homo sapiens, UniProt P23975); experiment: Displacement of [125I]RTI-55 from human NET expressed in HEK293 cell membranes
# Chain of Sodium-dependent noradrenaline transporter (P23975 whole entry): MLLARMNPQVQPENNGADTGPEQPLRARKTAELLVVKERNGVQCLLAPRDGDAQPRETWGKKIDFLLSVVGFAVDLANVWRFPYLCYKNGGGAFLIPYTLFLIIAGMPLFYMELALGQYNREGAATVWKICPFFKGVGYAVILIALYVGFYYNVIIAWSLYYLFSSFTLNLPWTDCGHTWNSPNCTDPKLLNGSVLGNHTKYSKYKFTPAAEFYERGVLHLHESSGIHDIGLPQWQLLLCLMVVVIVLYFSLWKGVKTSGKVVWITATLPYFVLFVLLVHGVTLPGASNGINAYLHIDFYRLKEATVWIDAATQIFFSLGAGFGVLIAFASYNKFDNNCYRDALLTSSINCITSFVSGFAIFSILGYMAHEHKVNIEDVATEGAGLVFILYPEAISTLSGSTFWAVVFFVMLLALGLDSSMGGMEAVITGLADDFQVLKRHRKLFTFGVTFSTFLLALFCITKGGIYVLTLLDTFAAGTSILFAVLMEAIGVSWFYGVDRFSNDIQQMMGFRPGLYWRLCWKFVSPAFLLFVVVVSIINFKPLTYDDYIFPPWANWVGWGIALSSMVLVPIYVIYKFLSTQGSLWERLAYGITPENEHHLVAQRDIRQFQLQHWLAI
# [16] = tested on: HEK293; experiment: Cytotoxicity in HEK293 cells expressing human VMAT2 assessed as reduction in cell viability at 1 uM incubated for 24 hrs by MTT assay; type: cell-based; conditions: hek293, 24 h
# Summary of the method: (§3)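 HEK-293 cells stably expressing human VMAT2, seeded at 5 × 10^4 cells/well in DMEM with 10% FetalClone, penicillin/streptomycin and G418. On day 2, compound in DMEM was added to triplicate wells, with 0.1% DMSO in all conditions, for 24 h. MTT reagent was then added for 2 h at 37 °C, followed by solvent. Absorbance read at 590 nm, normalized to control cells, and analyzed by one-way ANOVA with Dunnett's test.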
# [17] = tested on: HEK293; experiment: Cytotoxicity in HEK293 cells expressing human VMAT2 assessed as reduction in cell viability at 3 uM incubated for 24 hrs by MTT assay; type: cell-based; conditions: hek293, 24 h; summary of the method: as §3
# T1 sequence (Q05940 whole entry): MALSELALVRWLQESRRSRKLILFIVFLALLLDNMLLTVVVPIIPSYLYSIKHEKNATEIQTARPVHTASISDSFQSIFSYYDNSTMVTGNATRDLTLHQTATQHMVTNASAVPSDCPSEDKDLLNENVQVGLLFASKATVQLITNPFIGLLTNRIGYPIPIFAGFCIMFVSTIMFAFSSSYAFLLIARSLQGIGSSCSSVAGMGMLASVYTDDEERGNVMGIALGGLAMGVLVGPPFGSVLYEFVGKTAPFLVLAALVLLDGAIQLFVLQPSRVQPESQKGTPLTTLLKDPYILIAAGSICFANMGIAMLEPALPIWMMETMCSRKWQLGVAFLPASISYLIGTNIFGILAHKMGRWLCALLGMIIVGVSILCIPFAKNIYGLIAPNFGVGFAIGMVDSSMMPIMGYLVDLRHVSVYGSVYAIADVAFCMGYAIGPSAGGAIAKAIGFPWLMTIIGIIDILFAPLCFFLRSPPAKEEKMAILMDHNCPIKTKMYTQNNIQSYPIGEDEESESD
SMILES,Ki [1],Ki [2],Ki [3],IC50 [4],IC50 [5],Ki [6],Activity [7],Ki [12],Activity [13],other results
CCC1(O)CC2c3cc(OC)c(OC)cc3CCN2CC1CC(C)C (stereo unspecified),83 nM,64 nM,1930 nM,154 nM,49.6 nM,> 10000 nM,Non-Toxic,,,
COc1cc2c(cc1OC)C1CC(O)C(CC(C)C)CN1CC2 (stereo unspecified),,,,,19.8 nM,6.7 nM,Non-Toxic,,,Bmax [8]: 41.2 pmol/mg
CNC(C)Cc1ccccc1 (stereo unspecified),6400 nM,346000 nM,24500 nM,3620 nM,2740 nM,101000 nM,Non-Toxic,,,
CCOC(=O)[C@H]1CN(CCn2c(=O)[nH]c3ccccc3c2=O)CC[C@H]1c1ccc(F)cc1,,,,,,,,,,fold change (FC) [9]: 15; K [10]: 0.051; T1/2 [11]: < 1 min; Bmax ([8]; tested as the 3H-labelled form): 13.5 pmol/mg
CCOC(=O)[C@@H]1CN(CCn2c(=O)[nH]c3ccccc3c2=O)CC[C@@H]1c1ccc(F)cc1 (racemic),,,,,3.46 nM,2380 nM,Non-Toxic,4170 nM,inactive,
CCOC(=O)[C@@H]1CN(CCn2c(=O)[nH]c3ccccc3c2=O)CC[C@@H]1c1ccc(C(F)(F)F)cc1 (racemic),> 10000 nM,> 10000 nM,720 nM,2900 nM,,> 10000 nM,,> 10000 nM,inactive,
CCOC(=O)[C@@H]1CN(CCn2c(=O)[nH]c3ccccc3c2=O)CC[C@@H]1c1ccc(N(C)C)cc1 (racemic),> 10000 nM,> 10000 nM,1960 nM,5800 nM,,> 10000 nM,,> 10000 nM,inactive,
CCOC(=O)[C@@H]1CN(CCn2c(=O)[nH]c3ccccc3c2=O)CC[C@@H]1c1ccccc1 (racemic),70 nM,> 7700 nM,287 nM,19.7 nM,9.1 nM,> 10000 nM,Non-Toxic,1610 nM,inactive,
CCOC(=O)[C@@H]1CN(CCn2c(=O)[nH]c3ccccc3c2=O)CC[C@@H]1c1cccs1 (racemic),450 nM,6160 nM,900 nM,101 nM,31.5 nM,> 9300 nM,Non-Toxic,> 7100 nM,inactive,
CCOC(=O)[C@@H]1CN(CCn2c(=O)[nH]c3ccccc3c2=O)CC[C@@H]1c1cccc(C(F)(F)F)c1 (racemic),990 nM,> 10000 nM,350 nM,125 nM,12.8 nM,> 10000 nM,Non-Toxic,> 10000 nM,inactive,
CCOC(=O)[C@@H]1CN(CCn2c(=O)[nH]c3ccccc3c2=O)CC[C@@H]1c1ccc(-c2ccccc2)cc1 (racemic),> 10000 nM,> 10000 nM,3770 nM,> 10000 nM,,> 10000 nM,,> 10000 nM,inactive,
CCOC(=O)[C@@H]1CN(CCn2c(=O)[nH]c3ccccc3c2=O)CC[C@@H]1c1cccc2c1OCCO2 (racemic),,,,,,> 10000 nM,,> 10000 nM,inactive,
CCOC(=O)[C@@H]1CN(CCn2c(=O)[nH]c3ccccc3c2=O)CC[C@H]1c1ccc(F)cc1 (racemic),,,,,24.7 nM,37.3 nM,Non-Toxic,> 9300 nM,inactive,
CCOC(=O)[C@@H]1CN(CCn2c(=O)[nH]c3ccccc3c2=O)CC[C@@H]1c1ccc(C)cc1 (racemic),> 10000 nM,> 9100 nM,452 nM,2700 nM,,> 10000 nM,,7300 nM,inactive,
CCOC(=O)c1ccc([C@H]2CCN(CCn3c(=O)[nH]c4ccccc4c3=O)C[C@H]2C(=O)OCC)cc1 (racemic),,,,,,> 10000 nM,,> 10000 nM,inactive,
"CCOC(=O)C1CN(CCn2c(=O)[nH]c3ccccc3c2=O)CCC1c1ccc(F)cc1 (single isomer, unassigned; (+)) [listing 1 of 2 here]",,,,,3.39 nM,> 10000 nM,Non-Toxic,2440 nM,,Ki [14]: > 10000 nM; Ki [15]: > 10000 nM
"CCOC(=O)C1CN(CCn2c(=O)[nH]c3ccccc3c2=O)CCC1c1ccc(F)cc1 (single isomer, unassigned; (+)) [listing 2 of 2 here]",,,,,,,,,inactive,
"CCOC(=O)C1CN(CCn2c(=O)[nH]c3ccccc3c2=O)CCC1c1ccc(F)cc1 (single isomer, unassigned; (-)) [listing 1 of 2 here]",,,,,6.6 nM,,,9900 nM,,Ki ([6]; hek293): > 10000 nM
"CCOC(=O)C1CN(CCn2c(=O)[nH]c3ccccc3c2=O)CCC1c1ccc(F)cc1 (single isomer, unassigned; (-)) [listing 2 of 2 here]",,,,,,,,,inactive,
O=C(c1ccc(F)cc1)C1CCN(CCn2c(=O)[nH]c3ccccc3c2=O)CC1 [KETANSERIN],353 nM,77 nM,1190 nM,180 nM,100 nM,,Non-Toxic,,,
CN1[C@@H](CC(=O)c2ccccc2)CCC[C@H]1C[C@H](O)c1ccccc1 [LOBELINE],1840 nM,> 10000 nM,1950 nM,4200 nM,381 nM,7400 nM,,,,
COC(=O)[C@H]1[C@H]2C[C@@H]3c4[nH]c5cc(OC)ccc5c4CCN3C[C@H]2C[C@@H](OC(=O)c2cc(OC)c(OC)c(OC)c2)[C@@H]1OC [RESERPINE],,,,,1.79 nM,,,,,Bmax [8]: 0.942 pmol/mg; Activity [16]: Non-Toxic
CN[C@@H]1C[C@H]2O[C@@](C)([C@@H]1OC)n1c3ccccc3c3c4c(c5c6ccccc6n2c5c31)C(=O)NC4 [STAUROSPORINE],,,,,,,,,,Activity [16]: 45%; Activity [17]: 60%
